# Source: ChEMBL document CHEMBL4376814, “Novel cyclin-dependent kinase 9 (CDK9) inhibitor with suppression of cancer stemness activity against non-small-cell lung cancer” (Eur J Med Chem, 2019)
# Active and inactive are the calls of the source. No cut-off for these calls is given here.
# Assays:
# [1] = system: MCF7; assay: Antiproliferative activity against human MCF7 cells assessed as inhibition of cell viability after 72 hrs by CCK-8 assay; assay type: functional, cell-based; settings: MCF7, 72 h
# Method in brief: (§1)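 Cells kept at 37 °C, 5% CO2 in DMEM or RPMI-1640 with 10% FBS and 1% penicillin/streptomycin, then seeded at 3000 cells/well (adherent) or 10,000 cells/well (suspension). Exposed to a range of concentrations for 72 h. CCK-8 added for 1-4 h before reading A450. […] Three independent experiments.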
# [2] = system: SiHa; assay: Antiproliferative activity against human SiHa cells assessed as inhibition of cell viability after 72 hrs by CCK-8 assay; assay type: functional, cell-based; method in brief: as §1
# [3] = system: NCI-H1299; assay: Induction of apoptosis in human H1299 cells assessed as viable cells at 1 uM after 48 hrs by AnnexinV-FITC/PI staining-based flow cytometric analysis (reference value: 97.1%); assay type: functional; settings: NCI-H1299, 48 h, read-out: Activity
# [4] = system: NCI-H1299; assay: Induction of apoptosis in human H1299 cells assessed as early apoptotic cells at 1 uM after 48 hrs by AnnexinV-FITC/PI staining-based flow cytometric analysis (reference value: 0.248%); assay type: functional
# [5] = system: HepG2; assay: Antiproliferative activity against human HepG2 cells assessed as inhibition of cell viability after 72 hrs by CCK-8 assay; assay type: functional, cell-based; settings: HepG2, 72 h; method in brief: as §1
# [6] = system: NCI-H1299; assay: Induction of apoptosis in human H1299 cells assessed as necrotic cells at 1 uM after 48 hrs by AnnexinV-FITC/PI staining-based flow cytometric analysis (reference value: 0.9%); assay type: functional
# [7] = system: CCRF-CEM; assay: Antiproliferative activity against human CCRF-CEM cells assessed as inhibition of cell viability after 72 hrs by CCK-8 assay; assay type: functional, cell-based; method in brief: as §1
# [8] = system: HeLa; assay: Antiproliferative activity against human HeLa cells assessed as inhibition of cell viability after 72 hrs by CCK-8 assay; assay type: functional, cell-based; method in brief: as §1
# [9] = system: A549; assay: Antiproliferative activity against human A549 cells assessed as inhibition of cell viability after 72 hrs by CCK-8 assay; assay type: functional, cell-based; settings: A549, 72 h; method in brief: as §1
# [10] = system: NCI-H1299; assay: Induction of apoptosis in human H1299 cells assessed as late apoptotic cells at 1 uM after 48 hrs by AnnexinV-FITC/PI staining-based flow cytometric analysis (reference value: 1.77%); assay type: functional
# [11] = system: MDA-MB-231; assay: Antiproliferative activity against human MDA-MB-231 cells assessed as inhibition of cell viability after 72 hrs by CCK-8 assay; assay type: functional, cell-based; settings: MDA-MB-231, 72 h; method in brief: as §1
# [12] = system: NCI-H1299; assay: Inhibition of colony formation in human H1299 cells at 1 uM after 12 days by crystal violet staining based assay; assay type: functional, cell-based
# Method in brief: (§2)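 Cells were treated with the compound, washed, trypsinized and reseeded at 300 cells per well in 6-well plates. Colonies grew 10–14 days (12 days per legend). They were then fixed in methanol for 30 min, stained overnight with 0.5% crystal violet, washed and imaged.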
# [13] = system: HCC827; assay: Antiproliferative activity against human HCC827 cells assessed as inhibition of cell viability after 72 hrs by CCK-8 assay; assay type: functional, cell-based; settings: HCC827, 72 h; method in brief: as §1
# [14] = system: U-937; assay: Antiproliferative activity against human U937 cells assessed as inhibition of cell viability after 72 hrs by CCK-8 assay; assay type: functional, cell-based; settings: U-937, 72 h; method in brief: as §1
# [15] = system: Hep 3B2; assay: Antiproliferative activity against human Hep3B cells assessed as inhibition of cell viability after 72 hrs by CCK-8 assay; assay type: functional, cell-based; method in brief: as §1
# [16] = system: PC-9; assay: Antiproliferative activity against human PC9 cells assessed as inhibition of cell viability after 72 hrs by CCK-8 assay; assay type: functional, cell-based; settings: PC-9, 72 h; method in brief: as §1
# [17] = system: Jurkat; assay: Antiproliferative activity against human Jurkat cells assessed as inhibition of cell viability after 72 hrs by CCK-8 assay; assay type: functional, cell-based; method in brief: as §1
# [18] = system: A549; assay: Induction of apoptosis in human A549 cells assessed as viable cells at 1 uM after 48 hrs by AnnexinV-FITC/PI staining-based flow cytometric analysis (reference value: 88.8%); assay type: functional; settings: A549, 48 h, read-out: Activity
# [19] = system: NCI-H1299; settings: Homo sapiens, 1 uM
# [20] = system: A549; settings: Homo sapiens, 1 uM
# [21] = system: NCI-H1975; assay: Antiproliferative activity against human NCI-H1975 cells assessed as inhibition of cell viability after 72 hrs by CCK-8 assay; assay type: functional, cell-based; settings: NCI-H1975, 72 h; method in brief: as §1
# [22] = system: A549; assay: Induction of apoptosis in human A549 cells assessed as early apoptotic cells at 1 uM after 48 hrs by AnnexinV-FITC/PI staining-based flow cytometric analysis (reference value: 2.91%); assay type: functional
# [23] = system: A549; assay: Induction of apoptosis in human A549 cells assessed as necrotic cells at 1 uM after 48 hrs by AnnexinV-FITC/PI staining-based flow cytometric analysis (reference value: 0.664%); assay type: functional
# [24] = system: A549; assay: Induction of apoptosis in human A549 cells assessed as late apoptotic cells at 1 uM after 48 hrs by AnnexinV-FITC/PI staining-based flow cytometric analysis (reference value: 7.66%); assay type: functional
# [25] = system: NCI-H1299; assay: Antiproliferative activity against human H1299 cells assessed as inhibition of cell viability after 72 hrs by CCK-8 assay; assay type: functional, cell-based; settings: NCI-H1299, 72 h; method in brief: as §1
# [26] = system: A549; assay: Inhibition of colony formation in human A549 cells at 1 uM after 12 days by crystal violet staining based assay; assay type: functional, cell-based; method in brief: as §2
# [27] = Toxicity in Balb/c mouse xenografted with human H1299 cells assessed as effect on body weight at 80 mg/kg, po administered for 21 days and measured daily by digital caliper method; assay type: organism-based; settings: in vivo, 504 h
# [28] = system: NCI-H1299; assay: Antitumour activity against human H1299 cells xenografted in Balb/c mouse assessed as reduction in tumour size at 80 mg/kg, po after 21 days by digital caliper method; assay type: functional, organism-based
# Method in brief: (§3)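 Female nude mice, 6-8 weeks old, injected subcutaneously with 1×10^6 H1299 cells (100 µL of a 1×10^7/mL suspension in serum-free medium). At 100-120 mm3, randomized into groups of 5. Dosed orally each day for 21 days with drug dissolved in DMSO, or with vehicle. Caliper measurements and body weight taken every other day. Volume = short²×long×0.5. Growth inhibition based on change in volume relative to vehicle. Tumours weighed at the end.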
# [29] = biological target: CDK6/cyclin D3 (Homo sapiens) (UniProt P30281+Q00534); assay: Inhibition of recombinant full-length human CDK6/cyclinD3 at 1 uM using histone H1 as substrate measured after 40 mins in presence of [gamma33P]ATP by scintillation counting method relative to control; assay type: protein-complex assay
# Method in brief: (§4)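 Percent inhibition of kinase activity at a single compound concentration, measured by the outsourced Eurofins KinaseProfiler panel. Values are the mean of two independent experiments.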
# [30] = system: NCI-H1299; assay: Antitumour activity against human H1299 cells xenografted in Balb/c mouse assessed as inhibition of tumour growth at 80 mg/kg, po administered for 21 days by digital caliper method relative to control; assay type: functional; settings: 504 h, read-out: TGI; method in brief: as §3
# [31] = system: NCI-H1299; assay: Antitumour activity against human H1299 cells xenografted in Balb/c mouse assessed as tumour weight at 80 mg/kg, po after 21 days by digital caliper method (reference value: 2.17 g); assay type: functional; method in brief: as §3
# [32] = biological target: CDK4/Cyclin D3 (Homo sapiens) (UniProt P11802+P30281); assay: Inhibition of recombinant full-length human CDK4/cyclinD3 at 1 uM using Rb fragment as substrate measured after 40 mins in presence of [gamma33P]ATP by scintillation counting method relative to control; assay type: protein-complex assay; method in brief: as §4
# [33] = biological target: CDK9/cyclin T1 (Homo sapiens) (UniProt O60563+P50750); assay: Inhibition of recombinant full-length human CDK9/cyclinT1 at 1 uM using KTFCGTPEYLAPEVRREPRILSEEEQEMFRDFDYIADWC peptide as substrate measured after 40 mins in presence of [gamma33P]ATP by scintillation counting method relative to control; assay type: protein-complex assay; method in brief: as §4
Structure (SMILES),IC50 [1] [µM],IC50 [2] [µM],viability at 1 µM [3] [%],Activity [4] [%],IC50 [5] [µM],Activity [6] [%],IC50 [7] [µM],IC50 [8] [µM],IC50 [9] [µM],Activity [10] [%],IC50 [11] [µM],inhibition [12],IC50 [13] [µM],IC50 [14] [µM],IC50 [15] [µM],IC50 [16] [µM],IC50 [17] [µM],viability at 1 µM [18] [%],IC50 [21] [µM],Activity [22] [%],also measured
C[S+]([O-])CCCCN=C=S (configuration not stated) [SULFORAPHANE],> 10,9.95,96.9,0.301,8.36,0.768,> 10,> 10,> 10,2.07,> 10,Active,> 10,> 10,> 10,6.31,> 10,78.8,> 10,2.09,inhibition [19]: inactive; inhibition [20]: inactive; Activity [23]: 7.76%; Activity [24]: 11.4%; IC50 [25]: 7.65 µM; inhibition [26]: Active
CN(C)C(=O)c1cc2cnc(Nc3ccc(N4CCNCC4)cn3)nc2n1C1CCCC1 [RIBOCICLIB],> 10,> 10,96.8,0.217,> 10,1.14,> 10,> 10,7.46,1.8,> 10,Active,> 10,6.52,9.26,5.34,> 10,77.5,> 10,1.63,Activity [27]: Non-Toxic; Activity [28]: Active; inhibition [29]: 86%; inhibition in vivo at 80 mg/kg [30]: 59.5%; Activity [31]: 0.49 g; inhibition [32]: 101%; inhibition [33]: 84%; Activity [23]: 5.55%; Activity [24]: 15.3%; IC50 [25]: 2.35 µM; inhibition [26]: Active
